The subject of experiment [1] is Liver microsome. Nature of the experiment: Effect on mitochondrial transmembrane potential in Wistar Han rat liver mitochondria energized with succinate assessed as ADP depolarization at 0.333 ug/mg of protein (reference value: 25.3 +/- 2.1 mV). It counts as functional.
Experiment [2] deals with Liver microsome. In words: Effect on mitochondrial transmembrane potential in Wistar Han rat liver mitochondria energized with succinate assessed as time duration of lag phase at 0.067 ug/mg of protein (reference value: 33.0 +/- 4.6 sec). It counts as functional. Summed up: (§1)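 Isolated male Wistar rat liver mitochondria (1.5 mg protein) in 125 mM sucrose, 65 mM KCl, 5 mM KH2PO4, 2.5 mM MgCl2, 5 mM HEPES pH 7.4, 30°C, with 3 μM TPP+. Compound added for 1 min, then 10 mM succinate plus 3 μM rotenone. State 3 started with ADP (83.3 nmol/mg protein). ΔΨ read with a TPP+-selective electrode and calculated by the Kamo equation without binding correction.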

For experiment [3], the system named is Liver microsome. In words: Effect on mitochondrial transmembrane potential in Wistar Han rat liver mitochondria energized with succinate assessed as time duration of lag phase at 0.133 ug/mg of protein (reference value: 33.0 +/- 4.6 sec). It counts as functional. A digest of the protocol: as §1
The next experiment relates to MDA-MB-231. In words: Cytotoxicity against human MDA-MB-231 cells at 0.125 to 2 ug/ml after 1 to 5 days by sulforhodamine B assay. It counts as functional, cell-based. A digest of the protocol:
(§2)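 Sulforhodamine B growth assay in high-glucose DMEM with 10% FBS. Cancer cells seeded at 1×10^4 cells/ml; compound (0.125–2 μg/ml) added 24 h after seeding and left for 1, 3 or 5 days. Cells fixed, total mass stained. Expressed as % of untreated cells at the same time point. Mean ± SEM, five independent experiments.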
A general note: Sulforhodamine B stains cellular protein and so reports cell mass.

Another experiment deals with MCF7. Nature of the experiment: Cytotoxicity against human MCF7 cells at 0.125 to 2 ug/ml after 1 to 5 days by sulforhodamine B assay. It counts as functional, cell-based. A digest of the protocol: as §2
Experiment [4] concerns Hs-578T. Nature of the experiment: Cytotoxicity against human Hs578T cells assessed as decrease in live cells at 1 ug/ml for 24 to 48 hrs by flow cytometry. It counts as functional. Summed up:
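Hs578T seeded at 2.5×10^4 cells/ml, exposed to 1 μg/ml or DMSO for 24 and 48 h. Cells trypsinized and resuspended in HEPES-buffered saline with 15 mM glucose. Stained 15 min at 37°C with 1 μM ethidium homodimer and 0.1 μM calcein-AM. Green (calcein) and red (ethidium homodimer) signals read by flow cytometry. Mean ± SEM, 6 experiments.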
On the technique in general: In flow cytometry, cells or beads pass a laser one at a time.

The test system of experiment [5] is Liver microsome. In words: Effect on mitochondrial transmembrane potential in Wistar Han rat liver mitochondria energized with succinate assessed as mitochondrial transmembrane electropotential at 0.667 ug/mg of protein (reference value: 220.6 +/- 2.5 mV). It counts as functional. Summed up: as §1
The subject of experiment [6] is Liver microsome. Nature of the experiment: Effect on mitochondrial transmembrane potential in Wistar Han rat liver mitochondria energized with succinate assessed as mitochondrial transmembrane electropotential at 1.333 ug/mg of protein (reference value: 220.6 +/- 2.5 mV). It counts as functional. A digest of the protocol: as §1
The subject of experiment [7] is Liver microsome. In words: Effect on mitochondrial transmembrane potential in Wistar Han rat liver mitochondria energized with succinate assessed as ADP depolarization at 0.667 ug/mg of protein (reference value: 34.6 +/- 1.9 mV). It counts as functional.
Experiment [8] relates to Liver microsome. In words: Effect on mitochondrial transmembrane potential in Wistar Han rat liver mitochondria energized with succinate assessed as time duration of lag phase at 0.133 ug/mg of protein Rvb = 46.7 +/- 3.9 sec). It counts as functional. A digest of the protocol: as §1
Experiment [9] has as its system Liver microsome. Nature of the experiment: Effect on mitochondrial transmembrane potential in Wistar Han rat liver mitochondria energized with succinate assessed as time duration of lag phase at 0.333 ug/mg of protein Rvb = 46.7 +/- 3.9 sec). It counts as functional. Summed up: as §1
Experiment [10] relates to Liver microsome. Nature of the experiment: Effect on mitochondrial transmembrane potential in Wistar Han rat liver mitochondria energized with succinate assessed as mitochondrial transmembrane electropotential at 0.06 ug/mg of protein (reference value: 198.0 +/- 5.6 mV). It counts as functional.
Experiment [11] has as its system Liver microsome. Nature of the experiment: Effect on mitochondrial transmembrane potential in Wistar Han rat liver mitochondria energized with succinate assessed as mitochondrial transmembrane electropotential at 0.333 ug/mg of protein (reference value: 198.0 +/- 5.6 mV). It counts as functional.
For experiment [12], the system named is Liver microsome. Nature of the experiment: Effect on mitochondrial transmembrane potential in Wistar Han rat liver mitochondria energized with succinate assessed as ADP depolarization at 0.667 ug/mg of protein (reference value: 23.9 +/- 3.3 mV). It counts as functional.
Experiment [13] concerns Liver microsome. Nature of the experiment: Effect on mitochondrial transmembrane potential in Wistar Han rat liver mitochondria energized with succinate assessed as ADP depolarization at 1.333 ug/mg of protein (reference value: 23.9 +/- 3.3 mV). It counts as functional.
The test system of experiment [14] is Liver microsome. Nature of the experiment: Effect on mitochondrial transmembrane potential in Wistar Han rat liver mitochondria energized with succinate assessed as time duration of lag phase at 0.067 ug/mg of protein (reference value: 40.5 +/- 4.5 sec). It counts as functional. A digest of the protocol:
as §1

Experiment [15] concerns Hs-578T. Nature of the experiment: Cytotoxicity against human Hs578T cells at 0.125 to 2 ug/ml incubated for 6 hrs folowed by drug wash out and fresh medium addition and measured 3 days after wash out. It counts as functional, cell-based.
The subject of experiment [16] is Liver mitochondria (Rattus norvegicus). Nature of the experiment: Effect on mitochondrial transmembrane potential in Wistar Han rat liver mitochondria energized with succinate assessed as time duration of lag phase at 0.667 ug/mg of protein (reference value: 40.5 +/- 4.5 sec).
Experiment [17] deals with Liver microsome. In words: Effect on mitochondrial transmembrane potential in Wistar Han rat liver mitochondria energized with succinate assessed as mitochondrial transmembrane electropotential at 0.06 ug/mg of protein (reference value: 216.0 +/- 7.4 mV). It counts as functional.
The test system of experiment [18] is Liver microsome. Nature of the experiment: Effect on mitochondrial transmembrane potential in Wistar Han rat liver mitochondria energized with succinate assessed as mitochondrial transmembrane electropotential at 0.667 ug/mg of protein (reference value: 216.0 +/- 7.4 mV). It counts as functional. Summed up:
as §1

Experiment [19] relates to Liver microsome. Nature of the experiment: Effect on mitochondrial transmembrane potential in Wistar Han rat liver mitochondria energized with succinate assessed as ADP depolarization at 0.133 ug/mg of protein (reference value: 34.7 +/- 1.4 mV). It counts as functional.
In experiment [20] the test system is Liver microsome. Nature of the experiment: Effect on mitochondrial transmembrane potential in Wistar Han rat liver mitochondria energized with succinate assessed as ADP depolarization at 0.333 ug/mg of protein (reference value: 34.7 +/- 1.4 mV). It counts as functional.
For experiment [21], the system named is Liver microsome. In words: Effect on mitochondrial transmembrane potential in Wistar Han rat liver mitochondria energized with succinate assessed as ADP depolarization at 1.333 ug/mg of protein (reference value: 34.7 +/- 1.4 mV). It counts as functional.
For experiment [22], the system named is Liver microsome. Nature of the experiment: Effect on mitochondrial transmembrane potential in Wistar Han rat liver mitochondria energized with succinate assessed as time duration of lag phase at 0.333 ug/mg of protein (reference value: 82.8 +/- 23.5 sec). It counts as functional. Summed up:
as §1

Experiment [23] deals with Liver microsome. In words: Effect on mitochondrial transmembrane potential in Wistar Han rat liver mitochondria energized with succinate assessed as time duration of lag phase at 0.667 ug/mg of protein (reference value: 82.8 +/- 23.5 sec). It counts as functional. Summed up:
as §1

The source made the active and inactive calls. The rule behind the calls is not given here.

The values below come from ChEMBL document CHEMBL3351723, “New derivatives of lupane triterpenoids disturb breast cancer mitochondria and induce cell death” (Bioorg Med Chem, 2014).

As to `C=C(C)[C@@H]1CC[C@]2(COC(=O)CC[n+]3ccc(N(C)C)cc3)CC[C@]3(C)[C@H](CC[C@@H]4[C@@]5(C)CC[C@H](OC(=O)CC[n+]6ccc(N(C)C)cc6)C(C)(C)[C@@H]5CC[C@]43C)[C@@H]12.[Cl-].[Cl-]`, in the experiment with Liver microsome [1], the Activity was 27.1 mV. In addition, the TIME in the experiment with Liver microsome [2] turned out to be 0.009 h; in the experiment with Liver microsome [3], 0.00867 h. For the same molecule, the inhibition result in the experiment with MDA-MB-231, in the experiment on MCF7 and in the experiment on Hs-578T [4] was “Active” throughout.
With `C=C(C)[C@@H]1CC[C@]2(COC(=O)C[N+](C)(C)C(C)C)CC[C@]3(C)[C@H](CC[C@@H]4[C@@]5(C)CC[C@H](OC(=O)C[N+](C)(C)C(C)C)C(C)(C)[C@@H]5CC[C@]43C)[C@@H]12.[Cl-].[Cl-]`, the results for the Activity in the experiment with Liver microsome [5], with Liver microsome [6] and in the experiment with Liver microsome [7] were 211 mV, 206 mV and 21.9 mV, respectively. Also, the values for the TIME in the experiment with Liver microsome [8] and in the experiment with Liver microsome [9] were 0.0137 h and 0.0129 h, respectively.
Consider `C=C(C)[C@@H]1CC[C@]2(COC(=O)C(CC)[n+]3ccc(N(C)C)cc3)CC[C@]3(C)[C@H](CC[C@@H]4[C@@]5(C)CC[C@H](OC(=O)C(CC)[n+]6ccc(N(C)C)cc6)C(C)(C)[C@@H]5CC[C@]43C)[C@@H]12` (stereo not given in full), for which the Activity with Liver microsome [10] worked out at 198 mV; in the experiment on Liver microsome [11], 193 mV; in the experiment with Liver microsome [12], 23 mV; with Liver microsome [13], 21.8 mV. Also, the TIME came to 0.0123 h with Liver microsome [14] and 0.0117 h in experiment [16]. In addition, in the experiment on Hs-578T [15], the inhibition result was “Active”.
For the molecule `C=C(C)[C@@H]1CC[C@]2(COC(=O)C[n+]3ccc(N(C)C)cc3)CC[C@]3(C)[C@H](CC[C@@H]4[C@@]5(C)CC[C@H](OC(=O)C[n+]6ccc(N(C)C)cc6)C(C)(C)[C@@H]5CC[C@]43C)[C@@H]12.[Cl-].[Cl-]`, the Activity with Liver microsome [17] is 209 mV; in the experiment on Liver microsome [18], 206 mV; with Liver microsome [19] it was 29.8 mV; in the experiment with Liver microsome [20], 29 mV; with Liver microsome [21], 25.2 mV. The TIME in the experiment on Liver microsome [22] was 0.0217 h; in the experiment on Liver microsome [23] it was 0.026 h.
